The source made the active and inactive calls. No cut-off for these calls is given here.
Legend:
[1] = system: HCT-116; assay: Cytotoxicity against human HCT116 cells after 72 hrs by resazurin assay; type: functional, cell-based; details: HCT-116, 72 h
Procedure, shortened: (§1)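 Cells were seeded at 2.5 × 10^3/well, cultured 24 h, then given compound in DMSO (<0.1%) at several concentrations for 72 h. Media: RPMI 1640/10% FCS for K562 and HCT116; DMEM/10% FCS for U87-MG; EGM2 with growth factors and 2% FCS for HUVEC. Resazurin was added for 1.5 h and fluorescence read (ex 560/em 590 nm). IC50 is the 50% fluorescence drop versus untreated cells. Run in triplicate.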

[2] = species: Ovis aries; assay: Ratio of compound IC50 to vinorelbine IC50 for sheep brain tubulin polymerization
Procedure, shortened: (§2)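 Sheep brain tubulin was mixed with compound in DMSO at 0 °C, then warmed to 37 °C. Assembly was followed as optical density at 350 nm. Maximum assembly rate was compared with a drug-free sample, and IC50 was derived from several concentrations. Vinorelbine IC50 was measured the same day on the same tubulin preparation.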

[3] = Cytotoxicity against human U87MG cells after 72 hrs by resazurin assay; type: functional, cell-based, U-87MG ATCC; details: U-87 MG; procedure, shortened: as §1
[4] = system: K562; assay: Cytotoxicity against human K562 cells after 72 hrs by resazurin assay; type: functional, cell-based; details: K562, 72 h; procedure, shortened: as §1
[5] = system: HUVEC; assay: Cytotoxicity against HUVEC after 72 hrs by resazurin assay; type: cell-based; details: Homo sapiens; procedure, shortened: as §1
[6] = Inhibition of sheep brain tubulin polymerization by UV spectrophotometric analysis; set-up: species or system Ovis aries; procedure, shortened: as §2
[7] = Cell cycle arrest in human U87MG cells assessed as accumulation at G2/M phase at >5 nM after 24 hrs by propidium iodide staining-based flow cytometric analysis; type: functional; details: U-87MG ATCC
Procedure, shortened: (§3)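 U87-MG glioblastoma cells grown in DMEM with 10% FCS and L-glutamine, 37 °C, 5% CO2. Exponentially growing cells were treated for 24 h at two concentrations, or with DMSO. Cells were harvested, dissociated, PBS-washed, fixed in cold 70% ethanol and kept at −20 °C overnight. Staining used propidium iodide with RNase for 30 min, followed by flow-cytometric cell-cycle profiling.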

[8] = system: K562; assay: Cell cycle arrest in human K562 cells assessed as accumulation at G2/M phase at 10 nM after 24 hrs by propidium iodide staining-based flow cytometric analysis; type: functional
Procedure, shortened: (§4)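 K562 cells grown in RPMI 1640 with 10% FCS and 1% glutamine, 37 °C, 5% CO2. Exponentially growing cells were exposed for 24 h to compound at two concentrations, or to DMSO. Cells were then harvested, PBS-washed, fixed in cold 70% ethanol (30 min, +4 °C) and held at −20 °C overnight. DNA was stained with propidium iodide plus RNase for 30 min, and the profile was read by flow cytometry.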

[9] = Cell cycle arrest in human U87MG cells assessed as accumulation at G2/M phase at 5 nM after 24 hrs by propidium iodide staining-based flow cytometric analysis; type: functional; details: U-87MG ATCC; procedure, shortened: as §3
[10] = system: K562; assay: Cell cycle arrest in human K562 cells assessed as accumulation at G2/M phase at >10 nM after 24 hrs by propidium iodide staining-based flow cytometric analysis; type: functional; procedure, shortened: as §4
[11] = Cell cycle arrest in human U87MG cells assessed as accumulation at G2/M phase at >50 nM after 24 hrs by propidium iodide staining-based flow cytometric analysis; type: functional; details: U-87MG ATCC; procedure, shortened: as §3
[12] = Cell cycle arrest in human U87MG cells assessed as accumulation at G2/M phase at 50 nM after 24 hrs by propidium iodide staining-based flow cytometric analysis; type: functional; details: U-87MG ATCC; procedure, shortened: as §3
[13] = system: K562; assay: Cell cycle arrest in human K562 cells assessed as accumulation at G2/M phase at >50 nM after 24 hrs by propidium iodide staining-based flow cytometric analysis; type: functional; procedure, shortened: as §4
[14] = system: K562; assay: Cell cycle arrest in human K562 cells assessed as accumulation at G2/M phase at 50 nM after 24 hrs by propidium iodide staining-based flow cytometric analysis; type: functional; procedure, shortened: as §4

SMILES: CCC1=C[C@@H]2CN(C1)/C(C(=O)NC(C)C)=C(/C(=O)OC)Cc1c([nH]c3ccccc13)[C@@](C(=O)OC)(c1cc3c(cc1OC)N(C)[C@H]1[C@@](O)(C(=O)OC)[C@H](OC(C)=O)[C@]4(CC)C=CCN5CC[C@]31[C@@H]54)C2
- IC50 [1]: 2500 nM
- Ratio IC50 [2]: 2
- IC50 [3]: 350 nM
- IC50 [4]: 1500 nM
- IC50 [5]: 700 nM
- IC50 [6]: 1600 nM

SMILES: C=CCNC(=O)/C1=C(\C(=O)OC)Cc2c([nH]c3ccccc23)[C@@](C(=O)OC)(c2cc3c(cc2OC)N(C)[C@H]2[C@@](O)(C(=O)OC)[C@H](OC(C)=O)[C@]4(CC)C=CCN5CC[C@]32[C@@H]54)C[C@@H]2C=C(CC)CN1C2
- IC50 [1]: 1800 nM
- IC50 [3]: 3000 nM
- IC50 [4]: 1000 nM
- IC50 [5]: 2000 nM
- IC50 [6]: 3700 nM

SMILES: CC[C@]1(O)C[C@@H]2CN(CCc3c([nH]c4ccccc34)[C@@](C(=O)OC)(c3cc4c(cc3OC)N(C)[C@H]3[C@@](O)(C(=O)OC)[C@H](OC(C)=O)[C@]5(CC)C=CCN6CC[C@]43[C@@H]65)C2)C1 [VINBLASTINE]
- IC50 [1]: 3.5 nM
- IC50 [3]: 1 nM
- IC50 [4]: 7 nM
- IC50 [5]: 0.8 nM
- IC50 [6]: 2100 nM

SMILES: CCC1=C[C@@H]2CN(C1)C[C@H](C(=O)OCc1ccccc1)Cc1c([nH]c3ccccc13)[C@@](C(=O)OC)(c1cc3c(cc1OC)N(C)[C@H]1[C@@](O)(C(=O)OC)[C@H](OC(C)=O)[C@]4(CC)C=CCN5CC[C@]31[C@@H]54)C2
- IC50 [6]: > 100000 nM

SMILES: CCC1=C[C@@H]2CN(/C=C(/C(=O)OC)Cc3c([nH]c4ccccc34)[C@@](C(=O)OC)(c3cc4c(cc3OC)N(C)[C@H]3[C@@](O)(C(=O)OC)[C@H](OC(C)=O)[C@]5(CC)C=CCN6CC[C@]43[C@@H]65)C2)C1
- IC50 [1]: 500 nM
- IC50 [3]: 700 nM
- IC50 [4]: 500 nM
- IC50 [5]: 250 nM
- IC50 [6]: 18000 nM

SMILES: CCOC(=O)/C1=C/N2CC(CC)=C[C@H](C2)C[C@](C(=O)OC)(c2cc3c(cc2OC)N(C)[C@H]2[C@@](O)(C(=O)OC)[C@H](OC(C)=O)[C@]4(CC)C=CCN5CC[C@]32[C@@H]54)c2[nH]c3ccccc3c2C1
- IC50 [6]: > 100000 nM

SMILES: CCC1=C[C@@H]2CN(C1)[C@H](C(=O)OC)[C@H](C(=O)OC)Cc1c([nH]c3ccccc13)[C@@](C(=O)OC)(c1cc3c(cc1OC)N(C)[C@H]1[C@@](O)(C(=O)OC)[C@H](OC(C)=O)[C@]4(CC)C=CCN5CC[C@]31[C@@H]54)C2
- IC50 [1]: 6 nM
- Activity [7]: Active
- Activity [8]: Active
- Activity [9]: Active
- IC50 [3]: 1.5 nM
- Activity [10]: Active
- IC50 [4]: 5 nM
- IC50 [5]: 2.5 nM
- IC50 [6]: 8600 nM

SMILES: CCC1=C[C@@H]2CN(C1)Cc1c([nH]c3ccccc13)[C@@](C(=O)OC)(c1cc3c(cc1OC)N(C)[C@H]1[C@@](O)(C(=O)OC)[C@H](OC(C)=O)[C@]4(CC)C=CCN5CC[C@]31[C@@H]54)C2 [VINORELBINE]
- IC50 [1]: 35 nM
- IC50 [3]: 2 nM
- IC50 [4]: 20 nM
- IC50 [5]: 2 nM
- IC50 [6]: 700 nM

SMILES: CCC1=C[C@@H]2CN(C1)/C(C(=O)NC(C)(C)C)=C(/C(=O)OC)Cc1c([nH]c3ccccc13)[C@@](C(=O)OC)(c1cc3c(cc1OC)N(C)[C@H]1[C@@](O)(C(=O)OC)[C@H](OC(C)=O)[C@]4(CC)C=CCN5CC[C@]31[C@@H]54)C2
- IC50 [1]: 60 nM
- IC50 [3]: 25 nM
- IC50 [4]: 50 nM
- IC50 [5]: 25 nM
- IC50 [6]: 10400 nM

SMILES: CCC1=C[C@@H]2CN(C1)[C@H](C(=O)NC(C)(C)C)[C@H](C(=O)OC)Cc1c([nH]c3ccccc13)[C@@](C(=O)OC)(c1cc3c(cc1OC)N(C)[C@H]1[C@@](O)(C(=O)OC)[C@H](OC(C)=O)[C@]4(CC)C=CCN5CC[C@]31[C@@H]54)C2
- IC50 [1]: 300 nM
- Ratio IC50 [2]: 1.7
- IC50 [3]: 80 nM
- IC50 [4]: 250 nM
- IC50 [5]: 70 nM
- IC50 [6]: 1100 nM

SMILES: CCC1=C[C@@H]2CN(C1)/C(C(=O)NCc1ccccc1)=C(/C(=O)OC)Cc1c([nH]c3ccccc13)[C@@](C(=O)OC)(c1cc3c(cc1OC)N(C)[C@H]1[C@@](O)(C(=O)OC)[C@H](OC(C)=O)[C@]4(CC)C=CCN5CC[C@]31[C@@H]54)C2
- IC50 [1]: 250 nM
- IC50 [3]: 10 nM
- IC50 [4]: 80 nM
- IC50 [5]: 40 nM
- IC50 [6]: 10400 nM

SMILES: CCC1=C[C@@H]2CN(C1)[C@H](C(=O)NC(C)C)[C@H](C(=O)OC)Cc1c([nH]c3ccccc13)[C@@](C(=O)OC)(c1cc3c(cc1OC)N(C)[C@H]1[C@@](O)(C(=O)OC)[C@H](OC(C)=O)[C@]4(CC)C=CCN5CC[C@]31[C@@H]54)C2
- IC50 [1]: 100 nM
- Ratio IC50 [2]: 0.6
- IC50 [3]: 20 nM
- IC50 [4]: 60 nM
- IC50 [5]: 150 nM
- IC50 [6]: 500 nM

SMILES: CCC1=C[C@@H]2CN(C1)C[C@H](C(=O)OC)Cc1c([nH]c3ccccc13)[C@@](C(=O)OC)(c1cc3c(cc1OC)N(C)[C@H]1[C@@](O)(C(=O)OC)[C@H](OC(C)=O)[C@]4(CC)C=CCN5CC[C@]31[C@@H]54)C2
- IC50 [1]: 18 nM
- Activity [11]: Active
- Activity [12]: Active
- Activity [13]: Active
- IC50 [3]: 7 nM
- IC50 [4]: 15 nM
- Activity [14]: Active
- IC50 [5]: 8 nM
- IC50 [6]: 2500 nM

SMILES: CCC1=C[C@@H]2CN(C1)/C(C(=O)OC)=C(/C(=O)OC)Cc1c([nH]c3ccccc13)[C@@](C(=O)OC)(c1cc3c(cc1OC)N(C)[C@H]1[C@@](O)(C(=O)OC)[C@H](OC(C)=O)[C@]4(CC)C=CCN5CC[C@]31[C@@H]54)C2
- IC50 [1]: 500 nM
- IC50 [3]: 700 nM
- IC50 [4]: 1000 nM
- IC50 [5]: 100 nM
- IC50 [6]: 6000 nM

SMILES: C=CCNC(=O)[C@@H]1[C@H](C(=O)OC)Cc2c([nH]c3ccccc23)[C@@](C(=O)OC)(c2cc3c(cc2OC)N(C)[C@H]2[C@@](O)(C(=O)OC)[C@H](OC(C)=O)[C@]4(CC)C=CCN5CC[C@]32[C@@H]54)C[C@@H]2C=C(CC)CN1C2
- IC50 [1]: 45 nM
- IC50 [3]: 10 nM
- IC50 [4]: 50 nM
- IC50 [5]: 25 nM
- IC50 [6]: 4900 nM

SMILES: CCC1=C[C@@H]2CN(C1)[C@H](C(=O)NCc1ccccc1)[C@H](C(=O)OC)Cc1c([nH]c3ccccc13)[C@@](C(=O)OC)(c1cc3c(cc1OC)N(C)[C@H]1[C@@](O)(C(=O)OC)[C@H](OC(C)=O)[C@]4(CC)C=CCN5CC[C@]31[C@@H]54)C2
- IC50 [1]: 200 nM
- IC50 [3]: 70 nM
- IC50 [4]: 75 nM
- IC50 [5]: 60 nM
- IC50 [6]: 2700 nM

SMILES: CCOC(=O)[C@@H]1Cc2c([nH]c3ccccc23)[C@@](C(=O)OC)(c2cc3c(cc2OC)N(C)[C@H]2[C@@](O)(C(=O)OC)[C@H](OC(C)=O)[C@]4(CC)C=CCN5CC[C@]32[C@@H]54)C[C@@H]2C=C(CC)CN(C2)C1
- IC50 [6]: > 100000 nM

SMILES: CCC1=C[C@@H]2CN(/C=C(/C(=O)OCc3ccccc3)Cc3c([nH]c4ccccc34)[C@@](C(=O)OC)(c3cc4c(cc3OC)N(C)[C@H]3[C@@](O)(C(=O)OC)[C@H](OC(C)=O)[C@]5(CC)C=CCN6CC[C@]43[C@@H]65)C2)C1
- IC50 [6]: > 100000 nM

— ChEMBL document CHEMBL2407008, “Synthesis and biological evaluation of a new series of highly functionalized 7'-homo-anhydrovinblastine derivatives” (J Med Chem, 2013)
